How the values were obtained:
[1] = Therapeutic index, ratio of CC50 for human MT4 cells to EC50 for HIV1 3B infected in human MT4 cells; assay type: cell-based; details: read-out: Ratio CC50/EC50
Summary of the method: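 Ratio of CC50 to EC50. Both were determined in parallel by MTT in MT-4 cells, with the EC50 measured against HIV-1 IIIB cytopathic effect.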

[2] = Cytotoxicity against human MT4 cells assessed as reduction in cell viability by MTT assay; assay type: cell-based
Summary of the method: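 MT-4 cell viability was measured by MTT reduction, run in parallel with the antiviral assay using 5-fold serial compound dilutions. CC50 is the concentration reducing viability by 50%.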

[3] = target: T1, Human immunodeficiency virus type 1 integrase (Human immunodeficiency virus 1, UniProt Q7ZJM1); assay: Inhibition of HIV1 integrase strand transfer activity using 5'[digoxigenin]-GACCCTTTTAGTCAGTGTGGAAAATCTCTAGCA-3' as substrate incubated for 1 hr by ELISA
T1 sequence (Q7ZJM1 whole entry): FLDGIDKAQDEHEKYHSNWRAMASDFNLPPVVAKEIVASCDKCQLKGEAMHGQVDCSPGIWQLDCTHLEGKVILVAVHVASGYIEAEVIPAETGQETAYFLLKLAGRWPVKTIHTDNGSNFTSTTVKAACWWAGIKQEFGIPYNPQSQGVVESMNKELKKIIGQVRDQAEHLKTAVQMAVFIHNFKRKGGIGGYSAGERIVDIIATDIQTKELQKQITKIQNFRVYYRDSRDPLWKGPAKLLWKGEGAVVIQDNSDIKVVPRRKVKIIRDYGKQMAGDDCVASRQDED
Summary of the method: (§1)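 ELISA with a 3'-biotin oligo and a 5'-digoxigenin partner oligo. Overall assay uses the full complementary oligo; strand transfer uses a precleaved oligo lacking the 3'-GT. Integrase at 160 nM final, annealed oligos 7 nM, in 10 mM MgCl2, 5 mM DTT, 20 mM HEPES pH 7.5, 0.5% PEG, 15% DMSO. Run 1 h at 37 °C, products denatured with NaOH, detected on avidin plates.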

[4] = target: T1, Human immunodeficiency virus type 1 integrase; assay: Inhibition of HIV1 integrase using 3'-biotin-labelled and 5'-digoxigenin-labelled oligonucleotide substrate incubated for 1 hr by ELISA; summary of the method: as §1
[5] = system: Human immunodeficiency virus 1; assay: Antiviral activity against HIV1 3B infected in human MT4 cells assessed as reduction in virus-induced cytopathic effect by MTT assay; assay type: functional, organism-based; details: Human immunodeficiency virus 1, 3B
Summary of the method: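 MT-4 cells infected with 100-300 CCID50 of HIV-1 IIIB, in the presence of 5-fold serial dilutions of compound. Cytopathic effect read by MTT reduction to formazan, measured spectrophotometrically. EC50 is the concentration giving 50% protection against virus-induced CPE.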

[6] = Inhibition of recombinant HIV1 reverse transcriptase RNase H activity using calf thymus ssDNA-[3H]-RNA as template/primer incubated for 10 mins; parameters: species or system Human immunodeficiency virus 1
Summary of the method: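 Recombinant HIV-1 RT (4.5 pmol) preincubated with compound 10 min at 37 °C. Then reacted 10 min at 37 °C with [3H]-RNA/calf thymus DNA hybrid (20,000 cpm) in 50 mM Tris-HCl pH 8.0, 10 mM DTT, 6 mM MgCl2, 80 mM KCl. Stopped with cold TCA/pyrophosphate; released radioactivity taken by subtraction from undigested control.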

[7] = system: Human immunodeficiency virus 1; assay: Selectivity ratio of EC50 for raltegravir resistant HIV1 harboring integrase G140S/Q148H double mutant infected in human MT4 cells to EC50 for wild type HIV1 3B infected in human MT4 cells; assay type: functional
Summary of the method: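 MT-4 cells were infected with 100–300 CCID₅₀ of virus stock (titrated in MT-4 cells) in the presence of 5-fold serial drug dilutions. EC₅₀ is the concentration giving 50% protection against virus-induced cytopathic effect, read by MTT reduction (MT-4/MTT assay). The value is the fold-change in EC₅₀ for each mutant strain relative to the wild-type HIV-1 strain.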

[8] = system: Human immunodeficiency virus 1; assay: Antiviral activity against HIV1 3B infected in human MT4 cells at 50 to 100 times antiviral EC50 added 1 to 25 hrs post infection assessed as time required for loss of inhibition of viral replication measured at 30 hrs post infection by p24 ELISA method; assay type: functional

Row | SMILES | selectivity ratio [1] | CC50 [2] [µM] | IC50 [3] [µM] | IC50 [4] [µM] | EC50 [5] [µM] | IC50 [6] [µM] | Ratio EC50 [7] | Time [8] [h]
1 | O=C(NC1CCCCC1)C1C(=O)N(O)C(=O)c2ccccc21 (stereo unspecified) | > 3 | > 250 | 3.36 | 0.7 | 80.2 |  |  | 
2 | CCCCNC(=O)C1C(=O)N(O)C(=O)c2ccccc21 (stereo unspecified) | 14 | 128 | 0.48 | 0.66 | 9.2 | 15.1 |  | 
3 | CCCCCNC(=O)C1C(=O)N(O)C(=O)c2ccccc21 (stereo unspecified) | 12.1 | 130 | 0.53 | 0.65 | 10.7 |  |  | 
4 | O=C(C1C(=O)N(O)C(=O)c2ccccc21)N1CCCCC1 (stereo unspecified) |  | 120 | 9.1 | 8.12 | > 120 |  |  | 
5 | O=C(NC1CC1)C1C(=O)N(O)C(=O)c2ccccc21 (stereo unspecified) | > 6 | > 250 | 4 | 2.13 | 42.7 |  |  | 
6 | CC(C)(C)NC(=O)C1C(=O)N(O)C(=O)c2ccccc21 (stereo unspecified) |  | 142 | 4.46 | 4.45 | > 142 |  |  | 
7 | CCCNC(=O)C1C(=O)N(O)C(=O)c2ccccc21 (stereo unspecified) | 4.7 | 131 | 1.99 | 1.82 | 28 |  |  | 
8 | C[C@@H]1CCO[C@H]2Cn3cc(C(=O)NCc4ccc(F)cc4F)c(=O)c(O)c3C(=O)N12 [DOLUTEGRAVIR] |  |  |  |  |  |  | 5 | 
9 | O=C(NC1CCCC1)C1C(=O)N(O)C(=O)c2ccccc21 (stereo unspecified) | > 4 | > 250 | 3.63 | 1.36 | 61.9 |  |  | 
10 | CC(C)NC(=O)C1C(=O)N(O)C(=O)c2ccccc21 (stereo unspecified) | 5.4 | 162 | 5.05 | 4.43 | 30.2 |  |  | 
11 | CCCCCCCCCNC(=O)C1C(=O)N(O)C(=O)c2ccccc21 (stereo unspecified) | 3 | 88.5 | 6.67 | 6.65 | 29 |  |  | 
12 | CCN(CC)C(=O)C1C(=O)N(O)C(=O)c2ccccc21 (stereo unspecified) |  | 28 | 206 | 123 | > 28 |  |  | 
13 | CCCCCCCCNC(=O)C1C(=O)N(O)C(=O)c2ccccc21 (stereo unspecified) | 3.5 | 98.5 | 9.13 | 9.05 | 28 |  |  | 
14 | CCCCCCCNC(=O)C1C(=O)N(O)C(=O)c2ccccc21 (stereo unspecified) | 3.4 | 110 | 1.05 | 0.86 | 32.5 | 23.2 |  | 
15 | CCCCN(C)C(=O)C1C(=O)N(O)C(=O)c2ccccc21 (stereo unspecified) |  | 63.8 | 8.7 | 8.66 | > 63.8 |  |  | 
16 | Cc1cn([C@H]2C[C@H](N=[N+]=[N-])[C@@H](CO)O2)c(=O)[nH]c1=O [ZIDOVUDINE] |  |  |  |  |  |  |  | 4
17 | CC(C)c1nc(CN(C)C(=O)N[C@H](C(=O)N[C@@H](Cc2ccccc2)C[C@H](O)[C@H](Cc2ccccc2)NC(=O)OCc2cncs2)C(C)C)cs1 [RITONAVIR] |  |  |  |  |  |  |  | 25

Source: ChEMBL document CHEMBL3804820, “2-hydroxyisoquinoline-1,3(2H,4H)-diones (HIDs) as human immunodeficiency virus type 1 integrase inhibitors: Influence of the alkylcarboxamide substitution of position 4” (Eur J Med Chem, 2016)
